According to PubChem BioAssay:
Activity calls are given as the source filed them.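 The calls were made as follows, unless noted: active = GFP response above 150% of the DMSO level; inconclusive = fewer than 70 events counted for a yeast strain; inactive = the rest.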

How the values were obtained:
[1] = hit retest on RPL19A-GFP reporter strain – cell-based, S. cerevisiae, flow cytometry, cherry picks, mother/daughter gates, confirmation (AID 2270;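 active = GFP response below 50% of the DMSO control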); conditions: 3 h, at 10 µM, stronger effect = lower value, 100 = same GFP as DMSO wells
[2] = yeast TOR pathway reporter LAP4-GFP change – cell-based, cherry picks, flow cytometry, mother/daughter gates, confirmation (AID 2271;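 active = GFP response above 150% of the DMSO control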;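 also: ratio of sample to DMSO plate mean so 100% equals DMSO level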); conditions: S. cerevisiae LAP4-GFP strain, 3 h, at 10 µM, stronger effect = higher value, 100 means same as DMSO control
Procedure, shortened: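 Test system: GFP-fusion yeast strain. Medium: synthetic complete (SC) yeast growth medium. Timing: 3 h treatment at 30 °C with rotation. Measured by: GFP by flow cytometry. Control set: positive rapamycin (400 ng/mL), negative DMSO.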

[3] = TOR pathway reporter MEP2-GFP, retest of hits – S. cerevisiae, flow cytometry GFP, cherry picks, confirmation (AID 2272;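 active = GFP response above 150% of the DMSO control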;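 also: ratio of well signal to plate DMSO mean so 100% equals DMSO level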); conditions: S. cerevisiae MEP2-GFP strain, 3 h, at 10 µM, stronger effect = higher value
[4] = yeast AGP1-GFP fluorescence change, single-dose – cell-based, flow cytometry, S. cerevisiae, cherry picks, confirmation (AID 2273);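 also: median GFP channel fluorescence over the whole cell population gate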; conditions: S. cerevisiae AGP1-GFP strain, 3 h, at 10 µM
[5] = TOR pathway CIT2 reporter hit retest – S. cerevisiae, GFP fusion, cherry picks, mother/daughter gates, confirmation (AID 2274); conditions: S. cerevisiae CIT2-GFP strain, flow cytometry, 3 h, at 10 µM, stronger effect = higher value
[6] = measured here: daughter cell gate
[7] = measured here: mother cell gate
[8] = measured here: daughter cell gate response
[9] = measured here: mother cell gate response

Row | Compound | GFP response vs DMSO [1] | GFP response vs DMSO [1, 6] | GFP response vs DMSO [1, 7] | GFP response relative to DMSO [2] | GFP response relative to DMSO [2, 8] | GFP response relative to DMSO [2, 9] | GFP response vs DMSO [3] | GFP response, % of DMSO [4] | GFP response, % of DMSO [5] | GFP response, % of DMSO [5, 6] | GFP response, % of DMSO [5, 7]
1 | CCOC(=O)c1ccccc1NC(=O)c1c(O)c2ccccc2n(CC)c1=O | 95.6% (inactive) | 96.9% | 96.2% | 101% (inactive) | 102% | 98.3% | 102% (inactive) | 93.7% (inactive) | 98.3% (inactive) | 99.1% | 97.3%
2 | CCc1c(C)c2cc(Cl)c(O)c(CN(C)C)c2oc1=O | 95.1% (inactive) | 95.6% | 94.8% | 95.3% (inactive) | 99% | 93.4% | 106% (inactive) | 93.9% (inactive) | 95.8% (inactive) | 95.8% | 94.9%
3 | CCOC(=O)C1C(=O)C=C(c2ccc(C)cc2)CC1c1ccco1 (stereo not drawn) | 99.9% (inactive) | 97.8% | 101% | 109% (inactive) | 103% | 112% | 102% (inactive) | 102% (inactive) | 95.2% (inactive) | 91.5% | 96.6%
4 | Cc1noc2ncnc(Sc3ccccc3Cl)c12 | 106% (inactive) | 104% | 105% | 112% (inactive) | 111% | 112% | 109% (inactive) | 101% (inactive) | 116% (inactive) | 113% | 114%
5 | CN1CCc2c(sc3c2C(=O)NC(c2ccc4c(c2)OCO4)N3)C1 (stereo not drawn) | 98.4% (inactive) | 99.8% | 98.5% | 96.5% (inactive) | 95% | 98.5% | 106% (inactive) | 102% (inactive) | 102% (inactive) | 102% | 99.1%
6 | CCCCOc1c(Br)cc(/C=C2\N=C(C)OC2=O)cc1OCC | 97.8% (inactive) | 98.4% | 97.7% | 106% (inactive) | 102% | 106% | 100% (inactive) | 101% (inactive) | 98.3% (inactive) | 99.1% | 98.5%
7 | CCCCNC(=O)c1c(O)c2cccc3c2n(c1=O)CCC3 | 98.8% (inactive) | 98.4% | 99.8% | 97.4% (inactive) | 95.6% | 100% | 100% (inactive) | 100% (inactive) | 97.8% (inactive) | 96.5% | 97.7%
8 | O=C(COC(=O)/C=C/c1cccs1)Nc1nc(-c2cccc(Br)c2)cs1 | 102% (inactive) | 103% | 102% | 89% (inactive) | 94.1% | 89% | 100% (inactive) | 96.7% (inactive) | 110% (inactive) | 108% | 112%
9 | CCOC(=O)C1=C(C)N=C2SC(C(=O)OC)=CC(=O)N2C1c1ccc(F)cc1 (stereo not drawn) | 103% (inactive) | 101% | 100% | 119% (inactive) | 110% | 124% | 91.3% (inactive) | 90.2% (inactive) | 96.5% (inactive) | 94.8% | 94.4%
10 | CCc1nnc(NC(=O)c2ccc(S(=O)(=O)N(C)Cc3ccccc3)cc2)o1 | 99% (inactive) | 99.5% | 98.5% | 103% (inactive) | 106% | 103% | 104% (inactive) | 103% (inactive) | 103% (inactive) | 99.7% | 105%
11 | O=C(/C=C/c1ccc(F)cc1)c1ccccc1Br | 98% (inactive) | 98.1% | 98.3% | 112% (inactive) | 112% | 116% | 103% (inactive) | 98.1% (inactive) | 93.4% (inactive) | 93.7% | 89.8%
12 | COc1ccc(-c2sc(C(=O)c3ccc(Cl)cc3Cl)cc2CC(=O)O)cc1 | 96% (inactive) | 95.9% | 95.8% | 130% (inactive) | 127% | 131% | 122% (inactive) | 101% (inactive) | 104% (inactive) | 105% | 104%
13 | Cc1ccc(S(=O)(=O)/N=C(\Sc2ccccc2)c2ccccc2)cc1 | 99.5% (inactive) | 98.3% | 98.6% | 151% (active) | 134% | 148% | 106% (inactive) | 97.3% (inactive) | 92.1% (inactive) | 92.7% | 87.5%
14 | CC(NCCS(=O)(=O)c1ccc(Cl)cc1)c1cccc(Cl)c1 (stereo not drawn) | 95.1% (inactive) | 96.4% | 94% | 97.7% (inactive) | 96% | 99.5% | 106% (inactive) | 98.2% (inactive) | 97.2% (inactive) | 97.6% | 98.2%
15 | COc1cccc(-c2nnc(NC(=O)c3ccc(S(=O)(=O)N4CCOCC4)cc3)o2)c1 | 97.6% (inactive) | 97.8% | 96.5% | 97.7% (inactive) | 99% | 97.4% | 101% (inactive) | 100% (inactive) | 100% (inactive) | 99.3% | 100%
16 | COc1ccc(NC2=C(Cl)C(=O)N(CCc3ccccc3)C2=O)cc1 | 98.7% (inactive) | 99.3% | 99.2% | 97.7% (inactive) | 99.3% | 96.5% | 104% (inactive) | 103% (inactive) | 102% (inactive) | 102% | 103%
17 | O=C(c1cc([N+](=O)[O-])cc([N+](=O)[O-])c1)N(Cc1nnc(-c2ccccc2Cl)o1)C1CC1 | 102% (inactive) | 101% | 105% | 96.2% (inactive) | 97.2% | 99.3% | 102% (inactive) | 97.2% (inactive) | 107% (inactive) | 103% | 109%
18 | CCOc1ccc(N2C(=O)CC(SCCN)C2=O)cc1 (stereo not drawn) | 97.6% (inactive) | 98.9% | 96.6% | 97.9% (inactive) | 99.2% | 97.2% | 105% (inactive) | 92.3% (inactive) | 98.3% (inactive) | 99.1% | 98.5%
19 | O=C1c2cccc3cccc(c23)C(=O)N1c1ccncc1 | 96.4% (inactive) | 97% | 98.8% | 84.9% (inactive) | 85% | 84.7% | 97.5% (inactive) | 103% (inactive) | 105% (inactive) | 106% | 106%
20 | Cc1ccc(N2C(=O)C3C4C=CC(CNC(=S)Nc5ccc(F)cc5)(O4)C3C2=O)cc1 (stereo not drawn) | 98.4% (inactive) | 99.9% | 97.5% | 102% (inactive) | 103% | 103% | 108% (inactive) | 105% (inactive) | 110% (inactive) | 110% | 110%
21 | Cc1ccc(NC(=S)N2CCSC2c2cccs2)cc1 (stereo not drawn) | 98.5% (inactive) | 98.1% | 97.8% | 97.7% (inactive) | 99% | 97.4% | 108% (inactive) | 101% (inactive) | 103% (inactive) | 99.3% | 103%
22 | O=C1C2C3C=CC(CNS(=O)(=O)c4ccccc4)(O3)C2C(=O)N1c1ccc(Cl)cc1 (stereo not drawn) | 102% (inactive) | 103% | 102% | 110% (inactive) | 109% | 109% | 114% (inactive) | 99.7% (inactive) | 111% (inactive) | 113% | 108%
23 | Cc1ccc(N2C(=O)C3C4C=CC(CNC(=S)N5CCN(c6ccccn6)CC5)(O4)C3C2=O)cc1 (stereo not drawn) | 98.7% (inactive) | 99.6% | 98.6% | 113% (inactive) | 109% | 111% | 106% (inactive) | 105% (inactive) | 99.3% (inactive) | 100% | 96.8%
